# Measured values as given in ChEMBL document CHEMBL1141114, “Adenosine kinase inhibitors. 5. Synthesis, enzyme inhibition, and analgesic activity of diaryl-erythro-furanosyltubercidin analogues” (J Med Chem, 2005).
# Assays:
# [1] = target: Adenosine kinase (Homo sapiens, UniProt P55263); assay: Inhibitory concentration against human recombinant adenosine kinase using [14C]AMP as radioligand
# [2] = system: Rattus norvegicus; assay: Percent inhibition of the licking and biting behavior in response to formalin injection at a dose of 20 mg/Kg when given orally in rat by formalin paw assay; (n=6); assay type: functional; conditions: po
# How it was run: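 Rats got 20 mg/kg orally in PEG 400 vehicle 2 h before intraplantar formalin, n = 6. Activity is expressed as % inhibition of licking and biting behaviour.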
# [3] = Time required to be halved at a dose of 3 mg/Kg in dog when given orally; assay type: ADME, organism-based, Canis lupus familiaris; conditions: in vivo, po
# How it was run: (§1)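 Rats and dogs, n = 3 per group. Oral dosing at 3 mg/kg as a suspension in 0.1% methylcellulose; intravenous dosing at 1 mg/kg as a solution in 75% PEG 400/25% saline. Plasma sampled at 0.25, 0.5, 1, 2, 4, 8 and 24 h and drug levels measured by HPLC. […] Parameters reported as mean ± S.D.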
# [4] = system: Monkey; assay: Effective dose for the analgesic effect measured after bradykinin injection when given orally by marmoset monkey bradykinin-induced licking; (n=6); assay type: functional; conditions: po
# How it was run: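 Six male marmosets (Callithrix jacchus, 250–340 g) got 0.3, 3, 10 or 30 mg/kg po, or 0.1% MC vehicle. At 60 min, 100 μL of 1 mM bradykinin in saline was injected intraplantar, alternating feet. Pain behaviour was scored 0–3 every 15 s for 15 min from video. Sessions were 2 weeks apart.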
# [5] = Distributed volume at a dose of 3 mg/Kg in rat when given orally; assay type: ADME, organism-based; conditions: in vivo, po; how it was run: as §1
# [6] = Plasma clearance at a dose of 3 mg/Kg in rat when given orally; assay type: ADME, organism-based; conditions: po; how it was run: as §1
# [7] = Maximum time to achieve plasma concentration at a dose of 3 mg/Kg in rat when given orally; assay type: ADME, organism-based; conditions: po; how it was run: as §1
# [8] = Area under the plot of plasma concentration at a dose of 3 mg/Kg in dog when given orally; assay type: ADME, Canis lupus familiaris; conditions: po, read-out: AUC 0-24h; how it was run: as §1
# [9] = Time required to be halved at a dose of 1 mg/kg in dog when given i.v.; assay type: ADME, organism-based, Canis lupus familiaris; set-up: dose 1 mg/kg, route intravenous; conditions: in vivo, iv; how it was run: as §1
# [10] = Area under the plot of plasma concentration at a dose of 1 mg/Kg in rat when given i.v.; assay type: ADME; conditions: iv; how it was run: as §1
# [11] = Distributed volume at a dose of 1 mg/Kg in rat when given i.v.; assay type: ADME, organism-based; conditions: in vivo, iv; how it was run: as §1
# [12] = system: Rattus norvegicus; assay: Percent inhibition of the analgesic effect measured after carrageenan injection at a dose of 20 mg/Kg therapeutic when given orally by carrageenan-induced thermal hyperalgesia test; assay type: functional
# How it was run: (§2)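 Fasted male SD rats (160–180 g) were injected in the right hind plantar paw with lambda carrageenan (2 mg in 100 μL). They were gavaged with 20 mg/kg or vehicle (PEG400/0.2% Tween/5% propylene glycol), either 0.5 h before (prophylactic) or 2 h after (therapeutic) carrageenan. Hargreaves heat withdrawal was measured in the inflamed and control paws at 3.5–4.5 h.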
# [13] = Distributed volume at a dose of 1 mg/kg in dog when given i.v.; assay type: ADME, organism-based, Canis lupus familiaris; set-up: dose 1 mg/kg, route intravenous; conditions: in vivo, iv; how it was run: as §1
# [14] = Time required to be halved at a dose of 3 mg/Kg in rat when given orally; assay type: ADME, organism-based; conditions: in vivo, po; how it was run: as §1
# [15] = Distributed volume at a dose of 3 mg/Kg in dog when given orally; assay type: ADME, organism-based, Canis lupus familiaris; conditions: in vivo, po; how it was run: as §1
# [16] = system: Rattus norvegicus; assay: Effective dose for the […] effect measured after 5 h when given orally in rat by rotarod assay.; assay type: functional; conditions: po
# How it was run: (§3)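 Fasted male SD rats (90–110 g) were dosed orally at 10–300 mg/kg in 0.1% MC. They were first trained to walk on a rotarod at 5 rpm for 150 s. Walking time, as a measure of sedation and ataxia, was recorded at 0, 0.5, 1, 2 and 5 h after dosing, with a 150 s cutoff.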
# [17] = Maximum plasma concentration at a dose of 1 mg/Kg in rat when given i.v.; assay type: ADME, organism-based; set-up: dose 1 mg/Kg, route intravenous; conditions: iv; how it was run: as §1
# [18] = Plasma clearance at a dose of 1 mg/kg in dog when given i.v.; assay type: ADME, organism-based, Canis lupus familiaris; set-up: dose 1 mg/kg, route intravenous; conditions: iv; how it was run: as §1
# [19] = system: Rattus norvegicus; assay: Effective dose for the analgesic effect measured after carrageenan injection when given orally by carrageenan-induced mechanical hyperalgesia test; assay type: functional; conditions: po
# How it was run: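 Fasted male SD rats (100–120 g) were dosed orally with 1, 3 or 10 mg/kg in 0.1% MC 1 h before intraplantar carrageenan (1%, 100 μL/paw). Mechanical hyperalgesia was read by Randall-Selitto analgesimeter at 3, 4 and 5 h after carrageenan.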
# [20] = Maximum plasma concentration at a dose of 3 mg/Kg in dog when given orally; assay type: ADME, organism-based, Canis lupus familiaris; set-up: dose 3 mg/Kg, route oral; conditions: po; how it was run: as §1
# [21] = Plasma clearance at a dose of 1 mg/Kg in rat when given i.v.; assay type: ADME, organism-based; conditions: iv; how it was run: as §1
# [22] = Bioavailability at a dose of 3 mg/Kg in rat when given orally; assay type: ADME, organism-based; conditions: in vivo, po; how it was run: as §1
# [23] = system: Rattus norvegicus; assay: Effective dose for the analgesic effect measured at 3 hr after administration when given orally by hot plate assay; (n=6); assay type: functional; conditions: po
# How it was run: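 Fasted male SD rats (150–200 g) were gavaged with vehicle or graded doses. Hind-paw lick latency on a 50 °C hot plate (60 s max) was measured before dosing and at 0.5–4 h after.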
# [24] = Bioavailability at a dose of 3 mg/Kg in dog when given orally; assay type: ADME, organism-based, Canis lupus familiaris; conditions: in vivo, po; how it was run: as §1
# [25] = system: Rattus norvegicus; assay: Effective dose for the […] effect measured after 2 hr when given orally in rat by rotarod assay.; assay type: functional; conditions: po; how it was run: as §3
# [26] = system: Rattus norvegicus; assay: Effective dose of the licking and biting behavior in response to formalin injection at a dose of 20 mg/Kg when given orally in rat by formalin paw assay; (n=6); assay type: functional; conditions: po
# [27] = Area under the plot of plasma concentration at a dose of 3 mg/Kg in rat when given orally; assay type: ADME; conditions: po; how it was run: as §1
# [28] = Maximum time to achieve plasma concentration at a dose of 3 mg/Kg in dog when given orally; assay type: ADME, organism-based, Canis lupus familiaris; conditions: po; how it was run: as §1
# [29] = Maximum plasma concentration at a dose of 1 mg/kg in dog when given i.v.; assay type: ADME, organism-based, Canis lupus familiaris; set-up: dose 1 mg/kg, route intravenous; conditions: iv; how it was run: as §1
# [30] = Maximum plasma concentration at a dose of 3 mg/Kg in rat when given orally; assay type: ADME, organism-based; set-up: dose 3 mg/Kg, route oral; conditions: po; how it was run: as §1
# [31] = system: Rattus norvegicus; assay: Percent inhibition of the analgesic effect measured after carrageenan injection at a dose of 20 mg/Kg prophylactic when given orally by carrageenan-induced thermal hyperalgesia test; assay type: functional; how it was run: as §2
# [32] = Area under the plot of plasma concentration at a dose of 1 mg/kg in dog when given i.v.; assay type: ADME, organism-based, Canis lupus familiaris; set-up: dose 1 mg/kg, route intravenous; conditions: iv, read-out: AUC 0-24h; how it was run: as §1
# [33] = Time required to be halved at a dose of 1 mg/Kg in rat when given i.v.; assay type: ADME, organism-based; conditions: in vivo, iv; how it was run: as §1
# [34] = Plasma clearance at a dose of 3 mg/Kg in dog when given orally; assay type: ADME, organism-based, Canis lupus familiaris; conditions: po; how it was run: as §1
# Adenosine kinase, sequence (P55263 whole entry): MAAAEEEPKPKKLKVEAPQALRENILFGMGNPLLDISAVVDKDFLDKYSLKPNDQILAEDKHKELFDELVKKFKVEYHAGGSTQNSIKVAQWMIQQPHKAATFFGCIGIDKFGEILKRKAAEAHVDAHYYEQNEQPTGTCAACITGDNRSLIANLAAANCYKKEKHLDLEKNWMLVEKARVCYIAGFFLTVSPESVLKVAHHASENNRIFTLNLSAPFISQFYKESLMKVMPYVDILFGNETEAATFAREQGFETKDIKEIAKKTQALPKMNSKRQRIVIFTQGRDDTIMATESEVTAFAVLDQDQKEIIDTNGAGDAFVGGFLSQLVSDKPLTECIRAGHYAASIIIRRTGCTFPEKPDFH
smiles,measurement,setting,value
O[C@H]1[C@H](n2cc(-c3ccccc3)c3c(Nc4ccc(F)cc4)ncnc32)OC2(CC2)[C@H]1O,IC50,[1],0.3 nM
Nc1ncnc2c1c(I)cn2[C@@H]1OC[C@@H](O)[C@H]1O,IC50,[1],6 nM
CCOc1ccc(-c2cn([C@@H]3OC[C@@H](O)[C@H]3O)c3ncnc(Nc4ccccc4OC)c23)cc1,inhibition in vivo at 20 mg/kg,[2],16%
same,IC50,[1],5.3 nM
CCOc1ccc(Nc2ncnc3c2c(-c2ccccc2)cn3[C@@H]2OC[C@@H](O)[C@H]2O)cc1,inhibition in vivo at 20 mg/kg,[2],41%
same,IC50,[1],3 nM
O[C@@H]1[C@H](O)CO[C@H]1n1cc(-c2ccccc2)c2c(Nc3ccc(F)cc3)ncnc21,half-life,[3],4 h
same,ED50,[4],3.8 mg/kg
same,Vd,[5],6.2 L/kg
same,CL/F,[6],25 mL/min/kg
same,Tmax,[7],3.5 h
same,AUC,[8],5340 ng·h/mL
same,half-life,[9],3.9 h
same,AUC0-8h,[10],785 ng·h/mL
same,Vd,[11],6.9 L/kg
same,Inhibition,[12],99%
same,Vd,[13],2 L/kg
same,half-life,[14],3 h
same,Vd,[15],2.2 L/kg
same,inhibition in vivo at 20 mg/kg,[2],76%
same,ED50,[16],11.9 mg/kg
same,Cmax,[17],523 ng/mL
same,clearance,[18],6.67 mL/min/kg
same,ED50,[19],2.4 mg/kg
same,Cmax,[20],628 ng/mL
same,clearance,[21],21.7 mL/min/kg
same,bioavailability,[22],61.2%
same,ED50,[23],16 mg/kg
same,bioavailability,[24],60%
same,ED50,[25],21.7 mg/kg
same,ED50,[26],3.6 mg/kg
same,AUC0-8h,[27],1440 ng·h/mL
same,Tmax,[28],1.6 h
same,Cmax,[29],585 ng/mL
same,IC50,[1],6 nM
same,Cmax,[30],135 ng/mL
same,Inhibition,[31],151%
same,AUC,[32],2970 ng·h/mL
same,half-life,[33],3.2 h
same,CL/F,[34],6.67 mL/min/kg
N#Cc1ccc(Nc2ncnc3c2c(-c2ccc(Cl)cc2)cn3[C@@H]2OC[C@@H](O)[C@H]2O)cc1,inhibition in vivo at 20 mg/kg,[2],75%
same,IC50,[1],7 nM
O[C@@H]1[C@H](O)CO[C@H]1n1cc(-c2ccccc2)c2c(Nc3ccc4c(c3)OCCO4)ncnc21,inhibition in vivo at 20 mg/kg,[2],80%
same,IC50,[1],4 nM
CC1(C)O[C@@H](n2cc(-c3ccccc3)c3c(Nc4ccccc4)ncnc32)[C@H](O)[C@@H]1O,IC50,[1],4000 nM
Cc1ccccc1-c1cn([C@@H]2OC[C@@H](O)[C@H]2O)c2ncnc(Nc3ccc4c(c3)OCCO4)c12,inhibition in vivo at 20 mg/kg,[2],99%
same,IC50,[1],1 nM
CCOc1cccc(Nc2ncnc3c2c(-c2ccccc2)cn3[C@@H]2OC[C@@H](O)[C@H]2O)c1,inhibition in vivo at 20 mg/kg,[2],76%
same,IC50,[1],2 nM
Nc1ncnc2c1c(I)cn2[C@@H]1OC2(CC2)[C@@H](O)[C@H]1O,IC50,[1],600 nM
O[C@@H]1[C@H](O)CO[C@H]1n1cc(-c2ccccc2)c2c(Nc3ccccc3)ncnc21,inhibition in vivo at 20 mg/kg,[2],78%
same,IC50,[1],4 nM
Nc1cccc(-c2cn([C@@H]3OC[C@@H](O)[C@H]3O)c3ncnc(Nc4ccc(F)cc4)c23)c1,inhibition in vivo at 20 mg/kg,[2],31%
same,IC50,[1],10 nM
O[C@@H]1[C@H](O)CO[C@H]1n1cc(-c2ccccc2)c2c(Nc3ccc(Br)cc3)ncnc21,inhibition in vivo at 20 mg/kg,[2],33%
same,IC50,[1],5 nM
CCOc1ccc(-c2cn([C@@H]3OC[C@@H](O)[C@H]3O)c3ncnc(Nc4ccc(C#N)cc4)c23)cc1,inhibition in vivo at 20 mg/kg,[2],84%
same,IC50,[1],2 nM
C[C@H]1O[C@@H](n2cc(-c3ccccc3)c3c(Nc4ccc(F)cc4)ncnc32)[C@H](O)[C@@H]1O,inhibition in vivo at 20 mg/kg,[2],59%
